Experimental findings from ChEMBL document CHEMBL2069177, “A prospective cross-screening study on G-protein-coupled receptors: lessons learned in virtual compound library design” (J Med Chem, 2012) are described below.

Structures are written as SMILES.

Sequence of Sphingosine 1-phosphate receptor 1 (P21453 whole entry, the tested form may be a part): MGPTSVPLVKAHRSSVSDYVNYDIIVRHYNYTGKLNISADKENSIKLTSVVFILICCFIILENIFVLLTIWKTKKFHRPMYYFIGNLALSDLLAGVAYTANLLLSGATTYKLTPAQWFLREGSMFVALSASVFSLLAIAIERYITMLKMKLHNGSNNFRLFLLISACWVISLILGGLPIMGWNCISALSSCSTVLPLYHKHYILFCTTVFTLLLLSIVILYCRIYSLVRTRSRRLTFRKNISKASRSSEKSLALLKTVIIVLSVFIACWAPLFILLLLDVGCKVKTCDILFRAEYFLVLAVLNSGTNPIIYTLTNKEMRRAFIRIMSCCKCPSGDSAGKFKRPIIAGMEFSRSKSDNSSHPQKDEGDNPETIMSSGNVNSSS
Sequence of Beta-2 adrenergic receptor (P07550 whole entry): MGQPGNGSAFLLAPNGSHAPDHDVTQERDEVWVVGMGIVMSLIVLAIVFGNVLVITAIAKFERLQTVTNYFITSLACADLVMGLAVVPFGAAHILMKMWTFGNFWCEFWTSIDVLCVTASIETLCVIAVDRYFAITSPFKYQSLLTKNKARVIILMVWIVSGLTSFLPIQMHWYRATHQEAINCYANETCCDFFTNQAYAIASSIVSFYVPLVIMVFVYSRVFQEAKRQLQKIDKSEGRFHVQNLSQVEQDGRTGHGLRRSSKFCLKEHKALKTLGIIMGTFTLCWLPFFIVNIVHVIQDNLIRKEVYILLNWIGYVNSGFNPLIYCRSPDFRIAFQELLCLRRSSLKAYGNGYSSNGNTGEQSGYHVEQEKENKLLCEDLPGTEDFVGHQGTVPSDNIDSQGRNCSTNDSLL

One experiment has as its target Sphingosine 1-phosphate receptor 1 (Homo sapiens, UniProt P21453). The experiment is described as follows: Induction of beta-arrestin2 recruitment to human S1PR1 expressed in CHOK1 cells after 2 hrs by beta-galactosidase assay. Format: cell-based, CHO-K1. In outline: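 PathHunter enzyme-fragment-complementation CHO-K1 S1PR1 β-arrestin cells seeded at 10,000/well in OPTI-MEM and held overnight at 37 °C. Compound added for 2 h at 37 °C, then 1 h at room temperature. Lysed with detection reagent and read by chemiluminescence after 2 h dark. Recruitment referenced to AUY954 (1 µM). Hits with ≥30% recruitment went to dose-response. pEC50, n=1 in triplicate.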
A general note: Recruitment of arrestin is a read-out of receptor activation apart from second messengers.
With `O=C(Nc1nc2ccc(-c3nc4ccccc4[nH]3)cc2s1)C1CCCCC1`, the response was half-maximal at 20 µM (EC50).

`Cc1ccc(S(=O)(=O)Nc2nc3n(n2)C(c2ccccc2)C=C(c2ccccc2)N3)cc1` (configuration not stated): the EC50 (commonly the concentration that produces a half-maximal response) is 50.1 µM.

`CC(=O)N1CCc2cc(Br)cc(S(=O)(=O)N3CCC(O)(c4cccc(C(F)(F)F)c4)CC3)c21` had an EC50 of 31.6 µM.

In the next experiment the target is Adenosine receptor A2a (Homo sapiens, UniProt P29274). Briefly: Displacement of [3H]ZM241385 from human AA2AR expressed in HEK293T cells after 2 hrs by liquid scintillation counter. Format: cell-based, HEK-293T. In short, it runs like this: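 Membranes of HEK293T cells stably expressing AA2AR (40 µg protein) incubated with 1.7 nM (final) [3H]ZM241385 in 50 mM Tris·HCl pH 7.4, 2 h at 25 °C with shaking. Nonspecific binding defined with 100 µM CGS21680. Filtered over GF/B, washed three times with ice-cold buffer. Compounds giving ≥50% inhibition at 10 µM went to concentration-response curves. pKi values, n=3 in duplicate.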
Sequence of Adenosine receptor A2a (P29274 whole entry): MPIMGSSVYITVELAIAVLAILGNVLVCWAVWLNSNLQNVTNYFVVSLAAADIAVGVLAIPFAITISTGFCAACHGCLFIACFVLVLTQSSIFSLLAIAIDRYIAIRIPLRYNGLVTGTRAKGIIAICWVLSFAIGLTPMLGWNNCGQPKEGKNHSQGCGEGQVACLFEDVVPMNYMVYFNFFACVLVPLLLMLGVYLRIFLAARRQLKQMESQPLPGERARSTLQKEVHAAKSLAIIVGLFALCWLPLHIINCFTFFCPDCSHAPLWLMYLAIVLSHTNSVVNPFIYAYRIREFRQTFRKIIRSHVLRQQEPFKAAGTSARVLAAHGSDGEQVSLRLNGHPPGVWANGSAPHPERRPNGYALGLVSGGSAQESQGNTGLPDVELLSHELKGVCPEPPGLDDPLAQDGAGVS
Background: In a radioligand displacement assay an active substance lowers the binding of a labelled ligand.
Take `CCOC(=O)c1nc[nH]c1/N=N/c1c(O)ccc2ccccc12`: the affinity, expressed as Ki, was 1.26 µM.

With `COCC1=CC(O)N=C(Nc2nc(C)c3ccccc3n2)N1` (configuration not stated), affinity was put at a Ki of 0.631 µM.

In the case of `Nc1ccc(C(=O)Nc2ccc(O)c(-c3nc4ccccc4[nH]3)c2)cc1`, the Ki – broadly, the equilibrium dissociation constant of an inhibitor or competing ligand from its target – was 1.58 µM.

On to `CCCc1nn(C)c2c(=O)[nH]c(-c3cc(S(=O)(=O)N4CCN(C)CC4)ccc3OCC)nc12` [SILDENAFIL], for which the Ki was 0.2 µM.

In turn, `COc1cc(/C=N/Nc2ncnc3sc4c(c23)CCCC4)ccc1O` gave a Ki of 5.01 µM.

`O=C(CCN1C(=O)c2ccccc2C1=O)Nc1nc2ccccc2s1` had a Ki of 5.01 µM.

On to `Cc1cccc2sc(NC(=O)CNS(=O)(=O)c3cccs3)nc12`, for which the Ki is 1.58 µM.

In turn, `N#CCSc1nc2cc(C(=O)N3CCC(C(N)=O)CC3)ccc2c2nc3ccccc3n12` showed a Ki of 1 µM.

`O=C1c2ccccc2C(=O)c2cc(OCC(O)CN3CCCCC3)ccc21` (configuration not stated) showed a Ki of 5.01 µM.

As for `Cc1nc2[nH]c3ccccc3n2c(=O)c1CCOC(=O)C1CCCCC1`, the Ki is 2.51 µM.

Compound `Cc1n[nH]c(C)c1S(=O)(=O)N1CCC(C(=O)Nc2nc3c(C)cccc3s2)CC1` gave a Ki of 1 µM.

On to `Cc1cc(NC(=O)CSc2nc3ccccc3c3nc4ccccc4n23)n[nH]1`, for which the Ki was 0.631 µM.

In turn, `N/C(=N\C(=O)CN1C(=O)C2CCCCC2C1=O)Nc1nc2ccccc2s1` (configuration not stated) had a Ki of 5.01 µM.

With `CC1CCN(C(=O)c2ccc3c(=O)[nH]c4c(-c5ccccc5)nnn4c3c2)CC1`, the Ki was 2.51 µM.

As for `Cc1ccc2[nH]c3nc(SCC(=O)Nc4ncc(C)s4)nnc3c2c1`, the affinity, expressed as Ki, was 3.98 µM.

As for `N=C(NC(=O)C(Cc1ccccc1)N1C(=O)c2ccccc2C1=O)Nc1nc2ccccc2o1` (configuration not stated), the affinity corresponds to a Ki of 3.98 µM.

Compound `N#C/C(=N\Nc1ccc(S(N)(=O)=O)cc1)c1nc2ccccc2[nH]1` showed a Ki of 5.01 µM.

On to `CC1=C(C(=O)Nc2nc3ccccc3s2)C(c2ccco2)C(C#N)=C(SCC(N)=O)N1` (configuration not stated), for which the affinity, expressed as Ki, was 6.31 µM.

Another experiment deals with Beta-2 adrenergic receptor (Homo sapiens, UniProt P07550). The experiment is described as follows: Displacement of [3H]dihydroalprenolol from human ADRB2 expressed in HEK293T cells after 1 hr by liquid scintillation counter. Format: cell-based, HEK-293T. In short, it runs like this:
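HEK293T cells transiently transfected with ADRB2 using PEI, harvested 48 h later for membranes. Membranes incubated at room temperature for 1 h with 1 nM [3H]-dihydroalprenolol in HEPES pH 7.4 with CaCl2, MgCl2, NaCl and 0.5% BSA. Filtered on GF/C presoaked in PEI, washed with ice-cold buffer plus 500 mM NaCl. Compounds giving ≥50% inhibition at 10 µM went to concentration-response curves. Ki by nonlinear regression, n=3 in triplicate.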
On to `Cc1nc2ccc(O)c(CN(C)C)c2[nH]1`, for which the Ki is 25.1 µM.

Compound `Cc1ccc(C(C)C)c(OCC(O)CN2CCN(CCO)CC2)c1` (configuration not stated) had a Ki of 39.8 µM.

In turn, `Cc1ccc(C(C)C)c(OCC(O)CN2CCCCC2)c1` (configuration not stated) gave a Ki of 0.794 µM.

`Cc1ccc(C)c(OCC(O)CNC2CCCC2)c1` (configuration not stated) gave a Ki of 2 µM.

In turn, `O=C1Cc2ccccc2Sc2c(OCCN3CCCCC3)cccc21` showed a Ki of 794 µM.

For `CC(=O)c1c(CSc2ccccc2)oc2ccc(O)c(CN(C)C)c12`, the affinity corresponds to a Ki of 39.8 µM.
